Source: ChEMBL document CHEMBL1122485, “Antibacterially active substituted anilides of carboxylic and sulfonic acids” (1983)
≈ marks a conversion by molar mass, not a printed value.

Key:
[1] = test system: Bacillus cereus; assay: Activity at 10 ppm against Bacillus cereus NRRL 3711; x=Effective; type: functional, organism-based
In short: (§1)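 Gram-positive panel on nutrient agar containing compound at 10, 1.0 and 0.1 ppm, duplicate plates. Six 15-µL drops per species, each holding 10⁷ vegetative cells (10⁶ for L. plantarum). Hexachlorophene and no-compound plates were run alongside. Plates were incubated 5 days at 30 °C and scored for growth. MIC was taken as the lowest level with no colonies on either plate.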

[2] = test system: Lactiplantibacillus plantarum; assay: Activity at 10 ppm against Lactobacillus plantarum; x=Effective; type: functional, organism-based; in short: as §1
[3] = test system: Staphylococcus aureus; assay: Bacteriostatic activity against Staphylococcus aureus ATCC 6538 at 10 ppm concentration; + =Positive; type: functional, organism-based
In short: (§2)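 S. aureus was inoculated at 10⁷/mL into 10 mL nutrient broth with 10 ppm compound. Those tubes were centrifuged (10000g, 10 min), resuspended in sterile diluent and streaked onto nutrient agar. Colonies after 48 h at 30 °C meant bacteriostatic; none meant bactericidal.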

[4] = test system: Staphylococcus aureus; assay: Minimum inhibitory concentration against staphylococcus aureus ATCC 6538; type: functional
In short: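 Agar dilution: 1% stocks in 95% ethanol or water, serially diluted into nutrient agar (pH 6.8) to 1000, 100, 10 and 1 ppm. Plates were dried 30 min at 37 °C and spotted with ten drops of 24-h nutrient broth culture. Incubation was 48 h at 37 °C, in duplicate, with hexachlorophene as standard. MIC was the lowest level with no growth of any inoculum on either dish.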

[5] = test system: Staphylococcus aureus; assay: Activity at 10 ppm against Staphylococcus aureus ATCC 6538; x=Effective; type: functional, organism-based
[6] = test system: Staphylococcus aureus; assay: Bactericidal activity against Staphylococcus aureus ATCC 6538 at 10 ppm concentration; - = Negative; type: functional, organism-based; in short: as §2
[7] = test system: Enterococcus faecalis; assay: Activity at 10 ppm against Streptococcus faecalis; x=Effective; type: functional, organism-based; in short: as §1

MIC [4] [µg/mL] | SMILES | further results
10 (≈ 28.5 µM) | CCCCc1ccc(S(=O)(=O)Nc2cc([N+](=O)[O-])ccc2O)cc1 | Activity [1]: Concentration effective; Activity [2]: Concentration effective; Activity [3]: Negative; Activity [5]: Concentration effective; Activity [6]: Negative
> 1000 | O=C(O)CCCCCCCCC(=O)Nc1ccc(Cl)c([N+](=O)[O-])c1 | 
100 (≈ 292 µM) | O=C(O)CCCCCCCC(=O)Nc1ccc(Cl)c([N+](=O)[O-])c1 | 
> 1000 | CCCc1ccc(C(=O)Nc2ccc(Cl)c(Cl)c2)cc1 | 
1000 (≈ 2970 µM) | CCCCCCCCCCCC(=O)Nc1cc([N+](=O)[O-])ccc1O | 
100 (≈ 333 µM) | O=C(O)CCCCC(=O)Nc1ccc(Cl)c([N+](=O)[O-])c1 | 
> 1000 | COC(=O)CCCCCCCCC(=O)Nc1ccc(Cl)c(Cl)c1 | 
10 (≈ 34.5 µM) | CCC(C(=O)Nc1cc(Cl)ccc1O)c1ccccc1 (stereo unspecified) | 
10 (≈ 31.8 µM) | C=C(CCCCCCC)C(=O)Nc1cc(Cl)cc(Cl)c1 | 
> 1000 | CCCc1ccc(C(=O)Nc2cc(Cl)ccc2O)cc1 | 
1000 (≈ 2800 µM) | COC(=O)CCCCCCCC(=O)Nc1ccc(Cl)c([N+](=O)[O-])c1 | 
1 (≈ 3.07 µM) | CCCc1ccc(S(=O)(=O)Nc2cc(Cl)ccc2O)cc1 | Activity [1]: Concentration effective; Activity [2]: Concentration effective; Activity [3]: Negative; Activity [7]: Concentration effective; Activity [5]: Concentration effective; Activity [6]: Negative
10 (≈ 38.4 µM) | CCCCCC(=O)Nc1cc(Cl)cc(Cl)c1 | 
10 (≈ 30.6 µM) | CCCCCCCCCC(=O)Nc1ccc(Cl)c([N+](=O)[O-])c1 | 
10 (≈ 36.5 µM) | CCCCCCC(=O)Nc1ccc(Cl)c(Cl)c1 | 
1 (≈ 2.89 µM) | COC(=O)CCCCCCCC(=O)Nc1ccc(Cl)c(Cl)c1 | 
1000 (≈ 3570 µM) | Cc1ccc(C(=O)Nc2ccc(Cl)c(Cl)c2)cc1 | 
> 1000 | O=C(Cc1ccccc1)Nc1ccc(Cl)c(Cl)c1 | 
10 (≈ 27.5 µM) | O=[N+]([O-])c1ccc(O)c(NS(=O)(=O)c2ccc(Cl)c(Cl)c2)c1 | 
10 (≈ 33.7 µM) | C=C(CCCCC)C(=O)Nc1ccc(Cl)c([N+](=O)[O-])c1 | 
1 (≈ 2.96 µM) | C=C(CCCCCCCCCC)C(=O)Nc1cc(Cl)ccc1O | 
1 (≈ 2.62 µM) | O=[N+]([O-])c1cc(NS(=O)(=O)c2ccc(Cl)c(Cl)c2)ccc1Cl | Activity [2]: Concentration effective; Activity [3]: Negative; Activity [7]: Concentration effective; Activity [6]: Negative
10 (≈ 36.7 µM) | C=C(CCCC)C(=O)Nc1ccc(Cl)c(Cl)c1 | 
> 1000 | O=C(Nc1ccc(Cl)c(Cl)c1)c1ccc(Cl)c(Cl)c1 | 
10 (≈ 28.2 µM) | CCCc1ccc(S(=O)(=O)Nc2ccc(Cl)c([N+](=O)[O-])c2)cc1 | 
10 (≈ 34.9 µM) | C=C(CCCCC)C(=O)Nc1ccc(Cl)c(Cl)c1 | 

MIC [4] [µg/mL] | SMILES | further results
10 (≈ 36.9 µM) | CCCCCC(=O)Nc1ccc(Cl)c([N+](=O)[O-])c1 | 
10 (≈ 36.7 µM) | C=C(CCCC)C(=O)Nc1cc(Cl)cc(Cl)c1 | 
100 (≈ 373 µM) | C=C(CCCCC)C(=O)Nc1cc(Cl)ccc1O | 
> 1000 | O=C(Nc1cc(Cl)ccc1O)c1ccc(Cl)c(Cl)c1 | 
1000 (≈ 3450 µM) | O=C(O)CCCCC(=O)Nc1ccc(Cl)c(Cl)c1 | 
> 1000 | C=C(CCCCCCCCCC)C(=O)Nc1cc(Cl)cc(Cl)c1 | 
1000 (≈ 3620 µM) | COC(=O)CCC(=O)Nc1ccc(Cl)c(Cl)c1 | 
10 (≈ 35.1 µM) | CCCCCCC(=O)Nc1ccc(Cl)c([N+](=O)[O-])c1 | 
1 (≈ 3.38 µM) | C=C(CCCCCCC)C(=O)Nc1cc(Cl)ccc1O | 
> 1000 | O=C(O)CCC(=O)Nc1c(Cl)cccc1Cl | 
10 (≈ 32.4 µM) | CCC(C(=O)Nc1ccc(Cl)c(Cl)c1)c1ccccc1 (stereo unspecified) | 
1 (≈ 3.33 µM) | C=C(CCCCCC)C(=O)Nc1ccc(Cl)c(Cl)c1 | 
1 (≈ 3.18 µM) | CCCCc1ccc(C(=O)Nc2cc([N+](=O)[O-])ccc2O)cc1 | 
100 (≈ 382 µM) | O=C(Cc1ccccc1)Nc1cc(Cl)ccc1O | 
100 (≈ 363 µM) | O=C(CCc1ccccc1)Nc1cc(Cl)ccc1O | 
1 (≈ 2.97 µM) | CCCc1ccc(S(=O)(=O)Nc2cc([N+](=O)[O-])ccc2O)cc1 | 
100 (≈ 290 µM) | CCCCCCCCCCCC(=O)Nc1ccc(Cl)c(Cl)c1 | 
1000 (≈ 3290 µM) | CCCCc1ccc(C(=O)Nc2cc(Cl)ccc2O)cc1 | 
10 (≈ 38.4 µM) | CCCCCC(=O)Nc1ccc(Cl)c(Cl)c1 | 
1 (≈ 3.57 µM) | CCCCCCCC(=O)Nc1cc([N+](=O)[O-])ccc1O | Activity [1]: Concentration effective; Activity [2]: Concentration effective; Activity ([3]; Bacteria): Negative; Activity [7]: Concentration effective; Activity [5]: Concentration effective; Activity [6]: Negative
> 1000 | C=C(CCCCCCCCCC)C(=O)Nc1ccc(Cl)c(Cl)c1 | 
10 (≈ 29 µM) | CCCCCCCCCCCC(=O)Nc1cc(Cl)cc(Cl)c1 | 
100 (≈ 314 µM) | O=C(O)CCCCCCC(=O)Nc1ccc(Cl)c(Cl)c1 | 
1 (≈ 3.08 µM) | C=C(CCCCCCC)C(=O)Nc1ccc(Cl)c([N+](=O)[O-])c1 | 
1 (≈ 2.95 µM) | C=C(CCCCCCCC)C(=O)Nc1ccc(Cl)c([N+](=O)[O-])c1 | 
10 (≈ 31.6 µM) | Cc1ccc(S(=O)(=O)Nc2ccc(Cl)c(Cl)c2)cc1 | 

MIC [4] [µg/mL] | SMILES | further results
1 (≈ 3.22 µM) | C=C(CCCCCC)C(=O)Nc1ccc(Cl)c([N+](=O)[O-])c1 | 
1000 (≈ 3820 µM) | O=C(O)CCC(=O)Nc1ccc(Cl)c(Cl)c1 | 
100 (≈ 304 µM) | O=C(O)CCCCCCC(=O)Nc1ccc(Cl)c([N+](=O)[O-])c1 | 
10 (≈ 41.4 µM) | CCCCCC(=O)Nc1cc(Cl)ccc1O | 
10 (≈ 33.3 µM) | CCCc1ccc(C(=O)Nc2cc([N+](=O)[O-])ccc2O)cc1 | 
1 (≈ 3.07 µM) | CCCCCCCCCCCC(=O)Nc1cc(Cl)ccc1O | 
> 1000 | CCCCCCc1ccc(C(=O)Nc2ccc(Cl)c(Cl)c2)cc1 | 
10 (≈ 34 µM) | CCCCCCCCC(=O)Nc1cc([N+](=O)[O-])ccc1O | 
10 (≈ 27.9 µM) | CCC(C)c1ccc(S(=O)(=O)Nc2ccc(Cl)c(Cl)c2)cc1 (stereo unspecified) | 
1 (≈ 3.31 µM) | CCCCCCCCC(=O)Nc1cc(Cl)cc(Cl)c1 | 
> 1000 | CCCc1ccc(S(=O)(=O)N(Cc2ccc(Cl)cc2)c2ccc(Cl)c(Cl)c2)cc1 | 
1000 (≈ 3100 µM) | CCCCc1ccc(C(=O)Nc2ccc(Cl)c(Cl)c2)cc1 | 
1000 (≈ 2690 µM) | O=S(=O)(Nc1ccc(Cl)c(Cl)c1)c1cc(Cl)ccc1Cl | 
> 1000 | CCCCCCCCCCCC(=O)Nc1ccc(Cl)c([N+](=O)[O-])c1 | 
1 (≈ 3.31 µM) | CCCCCCCCC(=O)Nc1ccc(Cl)c(Cl)c1 | 
10 (≈ 35.9 µM) | C=C(CCCCC)C(=O)Nc1cc([N+](=O)[O-])ccc1O | 
> 1000 | CCCc1ccc(S(=O)(=O)N(C)c2ccc(Cl)c(Cl)c2)cc1 | 
1 (≈ 3.65 µM) | CCCCCCC(=O)Nc1cc(Cl)cc(Cl)c1 | Activity [2]: Concentration effective; Activity [3]: Negative; Activity [5]: Concentration effective; Activity [6]: Negative
1 (≈ 3.18 µM) | C=C(CCCCCCC)C(=O)Nc1ccc(Cl)c(Cl)c1 | 
10 (≈ 30.3 µM) | CCc1ccc(S(=O)(=O)Nc2ccc(Cl)c(Cl)c2)cc1 | 
> 1000 | COC(=O)CCCCCCCCC(=O)Nc1ccc(Cl)c([N+](=O)[O-])c1 | 
10 (≈ 37.6 µM) | CCCCCCC(=O)Nc1cc([N+](=O)[O-])ccc1O | 
1000 (≈ 3010 µM) | COC(=O)CCCCCCC(=O)Nc1ccc(Cl)c(Cl)c1 | 
1000 (≈ 2920 µM) | COC(=O)CCCCCCC(=O)Nc1ccc(Cl)c([N+](=O)[O-])c1 | 
1 (≈ 3.05 µM) | C=C(CCCCCCCC)C(=O)Nc1ccc(Cl)c(Cl)c1 | 
10 (≈ 31.6 µM) | CCCCCCCCCC(=O)Nc1cc(Cl)cc(Cl)c1 | 

MIC [4] [µg/mL] | SMILES | further results
10 (≈ 39.1 µM) | CCCCCCC(=O)Nc1cc(Cl)ccc1O | 
1 (≈ 3.33 µM) | C=C(CCCCCC)C(=O)Nc1cc(Cl)cc(Cl)c1 | Activity [2]: Concentration effective; Activity [3]: Negative; Activity [5]: Concentration effective; Activity [6]: Negative
10 (≈ 30.6 µM) | O=C(Nc1cc([N+](=O)[O-])ccc1O)c1ccc(Cl)c(Cl)c1 | 
1000 (≈ 3290 µM) | COC(=O)CCCCC(=O)Nc1ccc(Cl)c(Cl)c1 | 
1 (≈ 3.01 µM) | O=C(O)CCCCCCCC(=O)Nc1ccc(Cl)c(Cl)c1 | 
1 (≈ 3.55 µM) | C=C(CCCCCC)C(=O)Nc1cc(Cl)ccc1O | 
10 (≈ 29 µM) | CC(C)c1ccc(S(=O)(=O)Nc2ccc(Cl)c(Cl)c2)cc1 | 
10 (≈ 39.6 µM) | CCCCCC(=O)Nc1cc([N+](=O)[O-])ccc1O | 
10 (≈ 37.1 µM) | CCCCCCCC(=O)Nc1cc(Cl)ccc1O | 
10 (≈ 32.4 µM) | CC(CC(=O)Nc1ccc(Cl)c(Cl)c1)c1ccccc1 (stereo unspecified) | 
10 (≈ 27.9 µM) | CCCCc1ccc(S(=O)(=O)Nc2ccc(Cl)c(Cl)c2)cc1 | 
100 (≈ 318 µM) | COC(=O)CCCCC(=O)Nc1ccc(Cl)c([N+](=O)[O-])c1 | 
> 1000 | CCc1ccc(C(=O)Nc2ccc(Cl)c(Cl)c2)cc1 | 
1 (≈ 3.23 µM) | C=C(CCCCCCCC)C(=O)Nc1cc(Cl)ccc1O | 
1000 (≈ 3620 µM) | COC(=O)CCC(=O)Nc1c(Cl)cccc1Cl | 
1 (≈ 3.36 µM) | CCCCCCCCCC(=O)Nc1cc(Cl)ccc1O | 
1 (≈ 3.4 µM) | O=C(CCc1ccccc1)Nc1ccc(Cl)c(Cl)c1 | 
10 (≈ 30.7 µM) | CC(C)c1ccc(S(=O)(=O)Nc2cc(Cl)ccc2O)cc1 | 
> 1000 | O=C(O)CCCCCCCCC(=O)Nc1ccc(Cl)c(Cl)c1 | 
10 (≈ 30.5 µM) | C=C(CCCCCCCC)C(=O)Nc1cc(Cl)cc(Cl)c1 | 
100 (≈ 394 µM) | C=C(CCCC)C(=O)Nc1cc(Cl)ccc1O | 
10 (≈ 31.6 µM) | CCCCCCCCCC(=O)Nc1ccc(Cl)c(Cl)c1 | 
10 (≈ 28.4 µM) | O=S(=O)(Nc1cc(Cl)ccc1O)c1ccc(Cl)c(Cl)c1 | 
10 (≈ 29.4 µM) | CCCCc1ccc(S(=O)(=O)Nc2cc(Cl)ccc2O)cc1 | 
